From PubChem BioAssay
Results filed as inconclusive are left out.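 The calls were made as follows, unless noted: active = cell viability at or below a set limit in both duplicate runs, the limit being the all-compound median minus 4 SD (cut at about 23% in these data, passing the limit was not always enough); inconclusive = no clear call, values can overlap the other calls; inactive = the rest.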

What was measured:
[1] = S. cerevisiae growth inhibition in permissive medium (OD615), pilot counter-assay for S. cerevisiae lifespan shortening project, permissive growth control (AID 705;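 active = growth inhibition above 25% in both replicates, a cutoff set 3 SD above the mean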); conditions: OD615, 24 h, at 10 µM, stronger effect = higher value
Method in brief: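 System: Engineered DeaD yeast | Buffer or medium: SC raffinose/galactose permissive medium | Doses: 10 µM single dose, 0.25% DMSO | Times: 24 h exposure, 30 °C | Measured by: OD615 turbidity read | Read-out: Yeast growth inhibition indicated by reduced 24 h OD615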

[2] = S. cerevisiae growth inhibition in restrictive medium, OD615, pilot screen, restrictive growth control, yeast lifespan reduction project (AID 706;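 active = growth inhibition above a set limit, 3 SD over mean compound inhibition, in both replicates, cut at about 43% in these data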;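 also: modified DeaD lifespan yeast strain shifted to restrictive glucose medium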); conditions: OD615, 48 h, at 10 µM, stronger effect = higher value
Method in brief: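 Assay system: engineered S. cerevisiae DeaD strain; Buffer or medium: CSMM-D glucose medium; Dosing: 10 µM compound, 0.25% DMSO; Times: cell pre-growth 4 h, compound exposure 48 h, 30 °C; Detection: absorbance (optical density) measured at 615 nm.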

[3] = doxorubicin toxicity protection in MRP-1 cells – H69AR cells, CellTiter-Glo, duplicate, MRP-1 activator project, pilot screen (AID 807;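 active = viability increase at or above a cutoff of the median across tested compounds plus 3 SD, cut at about 8.5% in these data, passing the limit was not always enough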;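 also: compound pretreatment 18-22 h then 72 h combined with doxorubicin; 0% = doxorubicin alone and 100% = vehicle without doxorubicin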); conditions: H69AR viability with doxorubicin, CellTiter-Glo luminescence; at 10 µM; stronger effect = higher value
[4] = viability of HCT116 without oncogenic beta-catenin – human colon tumor cells, pilot screen (AID 823); conditions: HCT116 beta-catenin knockout viability, CellTiter-Glo, 60 h; at 10 µM; stronger effect = lower value;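 also: 0% = wells killed by 20 µM Hyamine and 100% = untreated DMSO cell wells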
[5] = viability of PTEN-null HCT116 cells – cell-based, HCT116 clonal line, CellTiter-Glo, pilot screen (AID 824;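 active = viability at or below 27.92% in each of two runs, the all-compound median minus 4 SD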;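 also: 0% = 20 µM Hyamine control and 100% = vehicle cell control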); conditions: HCT116 PTEN-deleted viability, 60 h, at 10 µM, stronger effect = lower value
[6] = RAM pathway blockade in budding yeast – dse1pr::URA3 reporter, 5-FOA selection, pilot screen (AID 869;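 active = inhibition over a set limit, the all-compound mean plus 3 SD, in both replicate runs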;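 also: 0% = DMSO wells with no growth and 100% = 10 µM 1-NA-PP1 with full growth; RAM network block rescues cells from 5-FOA so hits raise OD615 growth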); conditions: S. cerevisiae dse1pr::URA3 5-FOA growth, OD615, 2 d; at 10 µM; stronger effect = higher value; strain carries analog-sensitive mutant Cbk1 kinase
[7] = RAM signaling pathway blockade in yeast – S. cerevisiae, Pdr1DBD-CYC8 efflux-inhibited sensitized strain, primary screen (AID 1298;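 active = RAM network inhibition above 8.4% in each of two replicates, 3 SD over the compound average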;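 also: 0% = DMSO untreated cells without growth and 100% = 10 µM 1-NA-PP1 full growth; higher means more yeast growth rescued from 5-FOA killing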); conditions: S. cerevisiae cbk1-as DSE1-URA3 strain, 5-FOA growth OD615, 2 d; at 50 µM; stronger effect = higher value

COc1ccc(NC(=O)CN(c2cc(C)cc(C)c2)S(=O)(=O)c2c(C)n[nH]c2C)cc1
inactive: growth inhibition [1] -9.19% | growth inhibition [2] -1.92% | viability increase [3] -2.97% | viability [4] 102% | viability [5] 94.6% | inhibition [6] 0.955% | RAM network inhibition [7] 5.46%

Cc1ccc(N(CC(O)CN2CCCC2)S(=O)(=O)c2ccccc2)cc1 (stereo unspecified)
inactive: growth inhibition [1] -1.29% | growth inhibition [2] -3.1% | viability increase [3] -2.89% | viability [4] 94.2% | viability [5] 91.2% | inhibition [6] -0.105% | RAM network inhibition [7] 5.78%

CCOC(=O)c1ccccc1NC(=O)CN(c1cccc(OC)c1)S(C)(=O)=O
inactive: growth inhibition [1] -7.1% | growth inhibition [2] -3.34% | viability increase [3] -5.04% | viability [4] 91.7% | viability [5] 83.3% | inhibition [6] 1.65% | RAM network inhibition [7] 4.56%

Cc1sc2nc(NCCO)[nH]c(=O)c2c1C
inactive: growth inhibition [1] -15.5% | growth inhibition [2] -23.2% | viability increase [3] -2.72% | viability [4] 107% | viability [5] 97.2% | inhibition [6] 0.885% | RAM network inhibition [7] -1.79%

COC(=O)c1ccc(OCC(O)CN(CC(C)C)CC(C)C)cc1 (stereo unspecified)
inactive: growth inhibition [1] -3.55% | growth inhibition [2] -4.33% | viability increase [3] -1.4% | viability [4] 76.1% | viability [5] 86.4% | inhibition [6] 1.47% | RAM network inhibition [7] 2.82%

COc1ccc(C2CC(c3c(Cl)cccc3Cl)n3nc(N)nc3N2)cc1 (stereo unspecified)
inactive: growth inhibition [1] -6.17% | growth inhibition [2] 5.1% | viability increase [3] -1.64% | viability [4] 95.3% | viability [5] 88.1% | inhibition [6] 2.57% | RAM network inhibition [7] 6.67%

Cc1noc(C(=O)N2CC3(C)CC2CC(C)(C)C3)c1Cl (stereo unspecified)
inactive: growth inhibition [1] -13% | growth inhibition [2] -13.2% | viability increase [3] 0.45% | viability [4] 82.9% | viability [5] 83% | inhibition [6] -0.145% | RAM network inhibition [7] 5.28%

CCc1nc2oc(C(=O)c3ccccc3)c(N)c2c2c1COC(C)(C)C2
inactive: growth inhibition [1] -10.5% | growth inhibition [2] -9.15% | viability increase [3] -4.48% | viability [4] 81.6% | viability [5] 80.1% | inhibition [6] 0.79% | RAM network inhibition [7] 0.85%

O=C(NC1CCCCCC1)c1nnc(Cc2ccc(Cl)cc2)o1
inactive: growth inhibition [1] -12.1% | growth inhibition [2] 0.195% | viability increase [3] 2.9% | viability [4] 95.2% | viability [5] 94.5% | inhibition [6] 1.31% | RAM network inhibition [7] 2.19%

COc1cccc2cc3c(=O)n(-c4ccccc4)nc-3oc12
inactive: growth inhibition [1] -29.6% | growth inhibition [2] -20.8% | viability increase [3] -7.1% | viability [4] 97.2% | viability [5] 92.1% | inhibition [6] 2.73% | RAM network inhibition [7] 3.19%

O=C(Nc1nccs1)c1cc(S(=O)(=O)N2CCOCC2)ccc1Cl
inactive: growth inhibition [1] -0.79% | growth inhibition [2] -2.65% | viability increase [3] -3.96% | viability [4] 97.8% | viability [5] 91% | inhibition [6] 1.35% | RAM network inhibition [7] 4.18%

COC(=O)c1ccc(Cl)c(NC(=O)NC2CCCCC2)c1
inactive: growth inhibition [1] -15.1% | growth inhibition [2] -5.54% | viability increase [3] -1.61% | viability [4] 96.3% | viability [5] 93% | inhibition [6] 2.23% | RAM network inhibition [7] 6.1%

Cc1ccc(NC(=O)c2c(O)c3ccccc3n(C)c2=O)nc1
inactive: growth inhibition [1] -3.92% | growth inhibition [2] 9.36% | viability increase [3] -5.52% | viability [4] 75.3% | viability [5] 70.2% | inhibition [6] 0.36% | RAM network inhibition [7] -1.46%

COc1ccc(Cl)cc1NC(=O)c1cnc2sccn2c1=O
inactive: growth inhibition [1] -6.94% | growth inhibition [2] 9.97% | viability increase [3] -5.14% | viability [4] 82.9% | viability [5] 82.6% | inhibition [6] 4.45% | RAM network inhibition [7] 6.59%

CC(CCc1ccco1)NC(=O)Cn1ncc2c(=O)oc3ccccc3c21 (stereo unspecified)
inactive: growth inhibition [1] -15.7% | growth inhibition [2] -12.5% | viability increase [3] -3.03% | viability [4] 105% | viability [5] 93.7% | inhibition [6] 1.96% | RAM network inhibition [7] 5.79%

Cc1cccc(-n2ccnc2SCC(=O)Nc2nnc(C)s2)c1
inactive: growth inhibition [1] -5.12% | growth inhibition [2] 20.3% | viability increase [3] -4.56% | viability [4] 76.9% | viability [5] 72.8% | inhibition [6] 1.13% | RAM network inhibition [7] 6.22%

CC1(C)CC(=O)C=C(NC2CC(C)(C)NC(C)(C)C2)C1
inactive: growth inhibition [1] -11.6% | growth inhibition [2] -15.2% | viability increase [3] -0.93% | viability [4] 102% | viability [5] 98.8% | inhibition [6] 1.32% | RAM network inhibition [7] 3.08%

CC1(C)CC(=O)c2sc(NC(=O)CN3C(=O)CCC3=O)nc2C1
inactive: growth inhibition [1] -6.85% | growth inhibition [2] 0.48% | viability increase [3] -1.54% | viability [4] 103% | viability [5] 103% | inhibition [6] 0.685% | RAM network inhibition [7] 2.38%

Cn1c(Cn2c(=O)sc3ccccc32)nnc1SCC(=O)Nc1cccc(F)c1
inactive: growth inhibition [1] -12% | growth inhibition [2] -5.46% | viability increase [3] -2.58% | viability [4] 97.3% | viability [5] 93.4% | inhibition [6] 1.9% | RAM network inhibition [7] 1.86%

CC1CN(Cc2nc3c(c(=O)n(C)c(=O)n3C)n2Cc2ccc(Cl)cc2)CC(C)O1 (stereo unspecified)
inactive: growth inhibition [1] -3.79% | growth inhibition [2] 0.39% | viability increase [3] -0.99% | viability [4] 91.6% | viability [5] 91.9% | inhibition [6] 2.13% | RAM network inhibition [7] 4.34%

Cn1c2ccc(CC(=O)O)cc2c2cc(CC(=O)O)ccc21
inactive: growth inhibition [1] 1.85% | growth inhibition [2] -12.4% | viability increase [3] -3.54% | viability [4] 96.8% | viability [5] 89.7% | inhibition [6] 1.1% | RAM network inhibition [7] 0.98%

COc1ccc(OC)c(NC(=O)CSc2nnc(Cn3c(=O)sc4ccccc43)n2C)c1
inactive: growth inhibition [1] -10.2% | growth inhibition [2] -1.53% | viability increase [3] -2.91% | viability [4] 94.3% | viability [5] 86.5% | inhibition [6] 2.36% | RAM network inhibition [7] 3.22%

Cc1ccccc1NC(=O)NCCN1C(=O)C2C3C=CC(C3)C2C1=O (stereo unspecified)
inactive: growth inhibition [1] -7.87% | growth inhibition [2] 1.59% | viability increase [3] -2.01% | viability [4] 103% | viability [5] 102% | inhibition [6] 0.745% | RAM network inhibition [7] 1.46%

COC(=O)C1CCCN1C(C(=O)NC1CCCCC1)c1ccc(Cl)cc1 (stereo unspecified)
inactive: growth inhibition [1] -15.1% | growth inhibition [2] -2.47% | viability increase [3] 1.72% | viability [4] 82.7% | viability [5] 74.9% | inhibition [6] 0.02% | RAM network inhibition [7] 2.27%

C=CCn1c(SCCC#N)nnc1-c1ccncc1
inactive: growth inhibition [1] -5.01% | growth inhibition [2] -18.7% | viability increase [3] -3.07% | viability [4] 100% | viability [5] 93.4% | inhibition [6] 1.88% | RAM network inhibition [7] -0.94%

O=C(COc1ccccc1F)c1ccc(O)cc1O
inactive: growth inhibition [1] -0.53% | growth inhibition [2] 3.7% | viability increase [3] 1.2% | viability [4] 101% | viability [5] 106% | inhibition [6] 0.25% | RAM network inhibition [7] -1.69%

COc1ccc(C(=O)Nc2ccc(S(=O)(=O)Nc3cc(C)nc(C)n3)cc2)c(OC)c1
inactive: growth inhibition [1] 6.9% | growth inhibition [2] -0.365% | viability increase [3] 0.28% | viability [4] 98.6% | viability [5] 95.8% | inhibition [6] 1.77% | RAM network inhibition [7] 3.78%

N#Cc1c(SCC(N)=O)nc2c(c1-c1ccc(O)cc1)CCCC2
inactive: growth inhibition [1] -15.2% | growth inhibition [2] -15.6% | viability increase [3] -1.33% | viability [4] 94.5% | viability [5] 93.6% | inhibition [6] 3.51% | RAM network inhibition [7] 4.51%

Brc1ccc(-c2nnc(-c3ccccc3Br)o2)cc1
inactive: growth inhibition [1] 0.385% | growth inhibition [2] -1.09% | viability increase [3] -1.12% | viability [4] 87.9% | viability [5] 79.2% | inhibition [6] 2.09% | RAM network inhibition [7] 11.3%

O=C(c1cc2ccccc2cc1OCC(O)CN1CCCCC1)N1CCCCC1 (stereo unspecified)
inactive: growth inhibition [1] 2.48% | growth inhibition [2] 0.51% | viability increase [3] -4.18% | viability [4] 86.6% | viability [5] 83.5% | inhibition [6] 0.285% | RAM network inhibition [7] -0.89%

CCOC(=O)c1c(N)sc(C(=O)N2CCCCCC2)c1C
inactive: growth inhibition [1] -20.4% | growth inhibition [2] -21.8% | viability increase [3] 0.25% | viability [4] 96.7% | viability [5] 91.2% | inhibition [6] -0.305% | RAM network inhibition [7] -0.21%

Cc1cc(C(=O)NCc2ccco2)cs1
inactive: growth inhibition [1] -6.77% | growth inhibition [2] -6.79% | viability increase [3] -2.37% | viability [4] 106% | viability [5] 99.9% | inhibition [6] 2.28% | RAM network inhibition [7] -0.32%

CCOc1ccc2nc(N3CCCC(C(=O)NCCCN4CCOCC4)C3)sc2c1 (stereo unspecified)
inactive: growth inhibition [1] -10.1% | growth inhibition [2] -15.6% | viability increase [3] -2.55% | viability [4] 86.3% | viability [5] 92.8% | inhibition [6] 1.36% | RAM network inhibition [7] 0.52%
